Reference: ChEMBL document CHEMBL1142354, “Synthesis and biological evaluation of (hetero)arylmethyloxy- and arylmethylamine-phenyl derivatives as potent P-glycoprotein modulating agents” (J Med Chem, 2008)

How the values were obtained:
[1] = molecular target: T1, ATP-dependent translocase ABCB1 (Homo sapiens, UniProt P08183); assay: Activation of human P-glycoprotein ATPase in Caco-2 cells assessed as ATP depletion at 100 uM; format: cell-based; details: caco-2, 100 µM
Caco-2 = assay: Ratio of permeability from basolateral to apical side over apical to basolateral side in human Caco-2 cells
[2] = molecular target: T2, Broad substrate specificity ATP-binding cassette transporter ABCG2 (Homo sapiens, UniProt Q9UNQ0); assay: Inhibition of human BCRP pump mediated [3H]mitoxantrone transport in human Caco-2 cells; format: cell-based
T2 sequence (Q9UNQ0 whole entry): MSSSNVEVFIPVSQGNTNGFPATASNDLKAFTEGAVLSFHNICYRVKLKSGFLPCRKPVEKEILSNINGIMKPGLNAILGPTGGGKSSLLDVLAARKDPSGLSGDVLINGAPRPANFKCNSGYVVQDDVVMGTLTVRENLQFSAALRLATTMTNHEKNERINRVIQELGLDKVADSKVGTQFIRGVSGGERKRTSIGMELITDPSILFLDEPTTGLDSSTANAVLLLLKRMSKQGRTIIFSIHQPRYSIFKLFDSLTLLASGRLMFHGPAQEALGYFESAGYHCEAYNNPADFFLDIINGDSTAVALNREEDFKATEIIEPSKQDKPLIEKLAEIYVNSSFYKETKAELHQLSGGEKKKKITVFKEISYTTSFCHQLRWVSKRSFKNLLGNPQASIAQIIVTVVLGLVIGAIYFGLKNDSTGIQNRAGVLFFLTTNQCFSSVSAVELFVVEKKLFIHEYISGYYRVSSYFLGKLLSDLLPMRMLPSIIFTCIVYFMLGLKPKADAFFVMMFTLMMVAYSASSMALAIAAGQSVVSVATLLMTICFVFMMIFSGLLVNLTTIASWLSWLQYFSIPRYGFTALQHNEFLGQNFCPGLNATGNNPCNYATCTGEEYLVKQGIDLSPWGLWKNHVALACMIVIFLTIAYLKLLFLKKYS
Method in brief: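 Caco-2 cells were grown 21 days on multiscreen filters at 10 000 cells/well, and monolayers were used at TEER >800 Ω×cm². 20 nM [³H]-mitoxantrone was added basolaterally with or without compound (0.20–400 µM) for 120 min at 37 °C, and apical appearance was scintillation-counted. Percent inhibition at each concentration gave EC50; three independent determinations, triplicate samples.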

MCF7 [3] = assay: Cytotoxicity against human MCF7 cells assessed as LDH release upto 50 uM after 48 hrs; format: cell-based; details: mcf7, 48 h
[4] = molecular target: T1, ATP-dependent translocase ABCB1; assay: Inhibition of human P-glycoprotein mediated [3H]vinblastine transport in human Caco-2 cells; format: cell-based
[5] = Cytotoxicity against human Adr cells assessed as LDH release upto 50 uM after 48 hrs; format: cell-based
Method in brief: (§1)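 MCF-7/Adr cells, which overexpress P-gp, were exposed in complete medium with or without test compound. LDH released into the medium was read with CytoTox-One substrate mix: 10 min at room temperature in the dark, then stop solution, fluorescence ex 560/em 590 nm. Cytotoxicity % is (treated LDH − medium background)/(total LDH of lysed untreated cells − background) × 100.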

MCF7 [6] = assay: Cytotoxicity against adriamycin-resistant human MCF7 cells assessed as LDH release at 1 uM after 48 hrs; format: cell-based; details: mcf7, 48 h; method in brief: as §1

T1 sequence (P08183 whole entry): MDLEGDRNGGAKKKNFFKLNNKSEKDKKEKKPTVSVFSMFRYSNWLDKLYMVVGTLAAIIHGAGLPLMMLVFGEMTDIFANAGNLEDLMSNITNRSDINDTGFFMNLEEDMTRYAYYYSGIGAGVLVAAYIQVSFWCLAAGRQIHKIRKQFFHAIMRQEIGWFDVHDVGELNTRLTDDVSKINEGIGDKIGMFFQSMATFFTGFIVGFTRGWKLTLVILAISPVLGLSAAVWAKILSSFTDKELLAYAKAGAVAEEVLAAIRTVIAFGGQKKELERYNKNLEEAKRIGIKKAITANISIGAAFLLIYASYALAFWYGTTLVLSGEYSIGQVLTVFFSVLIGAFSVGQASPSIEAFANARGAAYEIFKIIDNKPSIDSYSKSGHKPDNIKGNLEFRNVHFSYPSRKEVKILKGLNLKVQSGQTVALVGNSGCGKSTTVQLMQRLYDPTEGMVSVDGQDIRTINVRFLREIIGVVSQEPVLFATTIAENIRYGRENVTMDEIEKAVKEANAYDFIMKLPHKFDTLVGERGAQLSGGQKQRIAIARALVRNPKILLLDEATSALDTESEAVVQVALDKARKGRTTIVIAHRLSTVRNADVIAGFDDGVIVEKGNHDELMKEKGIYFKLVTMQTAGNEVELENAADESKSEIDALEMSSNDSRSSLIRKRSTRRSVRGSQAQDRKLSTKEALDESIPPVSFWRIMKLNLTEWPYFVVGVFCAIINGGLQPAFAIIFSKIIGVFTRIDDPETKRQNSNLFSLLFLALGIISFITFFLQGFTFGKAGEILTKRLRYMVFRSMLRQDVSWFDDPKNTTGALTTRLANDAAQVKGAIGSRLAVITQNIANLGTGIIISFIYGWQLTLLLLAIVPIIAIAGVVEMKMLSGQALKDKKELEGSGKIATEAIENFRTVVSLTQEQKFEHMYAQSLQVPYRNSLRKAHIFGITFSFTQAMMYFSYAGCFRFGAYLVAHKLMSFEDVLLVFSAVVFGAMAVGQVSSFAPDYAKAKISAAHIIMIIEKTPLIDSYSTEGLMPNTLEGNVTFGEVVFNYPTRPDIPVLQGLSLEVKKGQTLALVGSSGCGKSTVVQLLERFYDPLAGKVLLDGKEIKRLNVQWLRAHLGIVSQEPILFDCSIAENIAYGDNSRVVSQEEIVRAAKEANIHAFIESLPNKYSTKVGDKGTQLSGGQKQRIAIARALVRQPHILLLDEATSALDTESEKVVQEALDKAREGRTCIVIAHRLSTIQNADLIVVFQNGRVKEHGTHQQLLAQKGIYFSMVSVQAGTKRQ

Row | SMILES | Activity [1] | Ratio (Caco-2) | EC50 [2] | Activity (MCF7 [3]) | EC50 [4] | Activity [5] | Activity (MCF7 [6])
1 | COc1cccc(CCc2ccccc2OCc2cccc(OC)c2)c1 | Not Active | 13 | – | – | – | – | –
2 | COc1cccc(CCc2ccccc2NCc2cccc(OC)c2OC)c1 | Not Active | 5.5 | 1.5 µM | Not Active | 0.085 µM | Not Active | –
3 | COc1cccc(CCc2ccccc2OCc2ccncc2)c1 | Active | 2.1 | – | – | 0.85 µM | – | 50%
4 | COc1cccc(CCc2ccccc2OCc2ccccc2OC)c1 | Not Active | 8.7 | – | – | 12 µM | – | –
5 | c1ccc(CCc2ccccc2OCc2ccccn2)cc1 | Not Active | – | – | – | – | – | –
6 | COc1cccc(CCc2ccccc2OCc2cc(OC)cc(OC)c2)c1 | Not Active | 6.7 | – | – | 2.5 µM | – | –
7 | COc1cccc(CCc2ccccc2OCc2ccccn2)c1 | Not Active | – | – | – | – | – | –
8 | COc1cc2c(cc1OC)CN(CCc1ccc(NC(=O)c3cccc4c(=O)c5cccc(OC)c5[nH]c34)cc1)CC2 | Not Active | – | – | – | – | – | –
9 | COc1ccc(COc2ccccc2CCc2ccccc2)cc1 | Not Active | 5.1 | – | – | 3.1 µM | – | –
10 | c1ccc(CCc2ccccc2OCc2cccnc2)cc1 | Active | – | – | – | – | – | –
11 | COc1cccc(CCc2ccccc2OCc2ccccc2)c1 | Not Active | – | – | – | – | – | –
12 | COc1cccc(CCc2ccccc2NCc2cccc(OC)c2)c1 | Not Active | 2.9 | 7 µM | – | 0.48 µM | 10% | –
13 | c1ccc(CCc2ccccc2OCc2ccccc2)cc1 | Active | – | – | – | > 1000 µM | – | –
14 | COc1cccc(CCc2ccccc2OCc2cccc(OC)c2OC)c1 | Active | – | 120 µM | Not Active | – | Not Active | –
15 | COc1cccc(COc2ccccc2CCc2ccccc2)c1OC | Not Active | 0.95 | 75 µM | Not Active | 0.8 µM | Not Active | –
16 | COc1cccc(CCc2ccccc2NCc2ccc(OC)c(OC)c2)c1 | Not Active | 5.6 | 0.5 µM | Not Active | 0.18 µM | Not Active | –
17 | COc1cccc(CCc2ccccc2OCc2ccc(OC)c(OC)c2)c1 | Not Active | 5.1 | 150 µM | Not Active | 0.65 µM | Not Active | –
18 | COc1cc(COc2ccccc2CCc2ccccc2)cc(OC)c1 | Not Active | 5.7 | – | – | 1.6 µM | – | –
19 | COc1ccc(COc2ccccc2CCc2ccccc2)cc1OC | Not Active | 2.1 | 58 µM | – | 0.75 µM | 10% | –
20 | COc1cccc(CCc2ccccc2NCc2cc(OC)cc(OC)c2)c1 | Not Active | 6.9 | – | Not Active | 0.9 µM | Not Active | –
21 | c1ccc(CCc2ccccc2OCc2ccncc2)cc1 | Active | 1.3 | – | – | 18 µM | – | –
22 | COc1cccc(CCc2ccccc2OCc2cccnc2)c1 | Active | – | – | – | > 1000 µM | – | –
23 | COc1ccc(COc2ccccc2CCc2cccc(OC)c2)cc1 | Not Active | 7.6 | – | – | 5.2 µM | – | –
24 | COc1ccccc1COc1ccccc1CCc1ccccc1 | Not Active | 1.4 | – | – | 20 µM | – | –
